m5-HT2A agonist: agonists of mouse serotonin 5-HT2A receptor (HTR2A). hit rate 0.66% among 360,000. activation, % at 7.6 µM. AID 624169. CHO-K1 mHTR2A beta-arrestin complementation, luminescence; percent of 30 µM serotonin response;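 active = activation above a run cutoff, the mean activation of all tested compounds plus 3 SD, cut at about 14% in these data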;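 also: 0% = plate median of compound wells and 100% = 30 µM serotonin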
Target sequence (P35363 whole entry, looked up): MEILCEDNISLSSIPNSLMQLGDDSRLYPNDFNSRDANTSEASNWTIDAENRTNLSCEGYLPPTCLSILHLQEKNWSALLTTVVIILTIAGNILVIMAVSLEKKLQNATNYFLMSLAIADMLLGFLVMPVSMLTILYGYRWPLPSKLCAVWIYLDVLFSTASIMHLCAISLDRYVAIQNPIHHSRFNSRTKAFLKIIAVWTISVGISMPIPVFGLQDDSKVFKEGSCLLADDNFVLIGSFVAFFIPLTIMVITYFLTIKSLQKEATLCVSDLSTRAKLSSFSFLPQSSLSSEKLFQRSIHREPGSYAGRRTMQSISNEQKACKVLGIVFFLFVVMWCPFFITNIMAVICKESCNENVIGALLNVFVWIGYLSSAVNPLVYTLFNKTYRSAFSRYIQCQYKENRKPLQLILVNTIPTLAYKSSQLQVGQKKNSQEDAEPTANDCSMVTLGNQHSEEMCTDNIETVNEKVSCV
TAAR1 agonist: human TAAR1 agonism. hit rate 0.99% among 360,000. Q96RJ0. AID 624467. CHO RD-HGA16 TAAR1, Fluo-8 calcium fluorescence; vehicle wells 0%, saturating PEA agonist 100%. activation, % at 3 µM;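 active = activation above the mean activation of all test compounds in the run plus 3 SD, cut at about 38% in these data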
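Signal – calcium-sensitive Fluo-8 signal, excitation 470-495, emission 515-575 nm · System – RD-HGA16 (CHO) cells co-expressing Gα16 and hTAAR1 · Incubation – 17-24 h seeding, 75 min 37 °C dye, 30 min RT · Compound dosing – 3 µM single concentration · Repeats – no replicates (n 1)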
Beta2AR agonist: activates human beta-2 adrenergic receptor causing internalization; AID 504454; hit rate 0.43% among 340,000; response, % (no concentration beside the values); P07550; Am2.2-beta2AR cells, FAP receptor internalization, flow cytometry;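 active = response above a set limit, near 3 SD of response in nonfluorescent compounds, cut at about 42% in these data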
MC4R antagonist: human MC4R antagonism in cAMP assay; inhibition, % at 6.5 µM; hit rate 0.48% among 360,000; MC4R-expressing cells, MTII-stimulated cAMP, LANCE TR-FRET; P32245;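 active = inhibition above its plate's cutoff, the mean of tested wells on that plate plus 3 SD, cut at about 29% in these data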;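 also: 0% = Melanotan II alone and 100% = Melanotan II plus saturating MCL0020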
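Assay system: U2OS cells stably expressing human melanocortin 4 receptor (MC4R) / Dosing: 6.5 µM / Timing: compound 30 min, challenge 1 h, detection 1 h / Measured by: Eu-cAMP/anti-cAMP TR-FRET, emission 671 nm / Replicates: singlicate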
MC4R ag barr: activates human MC4R beta-arrestin recruitment | P32245 | U2OS MC4R beta-arrestin complementation, luminescence; percent of melanotan II response, DMSO zero | activation, % at 8.9 µM | hit rate 0.98% among 360,000 | AID 540308;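 active = activation above a per-plate cutoff, the mean activation of sample wells on that plate plus 3 SD, cut at about 8% in these data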
TAAR1 antagonist: antagonists of human TAAR1. CHO RD-HGA16 TAAR1, Fluo-8 calcium fluorescence, antagonist. AID 624466. Q96RJ0. hit rate 1.5% among 360,000. inhibition, % at 3 µM;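 active = inhibition above a per-plate cutoff, the mean inhibition of test compounds on that plate plus 3 SD, cut at about 49% in these data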;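 also: 0% = DMSO plus EC80 beta-PEA response and 100% = DMSO alone without agonist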
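Test system: RD-HGA16 CHO cells with stable hTAAR1 and Gα16 / Probe or stimulus: EC80 β-phenethylamine stimulus / Times: seeding 17-24 h prior, 75-min 37 °C, 30-min RT dye loading / Detection: Fluo-8 calcium-sensitive fluorescence / Read-out basis: % inhibition scaled between DMSO and EC80 PEA controls / Repeats: singlicate, one well per test compound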
TAAR1 ag conf: confirmation of human TAAR1 agonists | shares compounds with TAAR1 agonist | CHO RD-HGA16 TAAR1, Fluo-8 calcium fluorescence; scaled: DMSO 0%, maximal phenethylamine 100% | activation, % at 3 µM | hit rate 82% among 2,400 | AID 651783;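 active = activation above a cutoff set at the run's mean compound activation plus 3 SD, cut at about 39% in these data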
Ga16 nonsel ag: nonselective agonist in parental cells, TAAR1 agonist counter-screen. shares compounds with TAAR1 agonist. CHO-Ga16 parental, Fluo-8 calcium fluorescence; normalized to maximal ATP response, DMSO zero. activation, % at 3 µM. hit rate 50% among 2,400. AID 651787;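 active = activation above the run cutoff, the mean activation over all tested wells plus 3 SD, cut at about 12% in these data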;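 also: 0% = DMSO wells and 100% = maximal ATP response on the peak over basal ratio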
TAAR1 desens: human TAAR1 agonist that also desensitizes the receptor. shares compounds with TAAR1 agonist. CHO RD-HGA16 hTAAR1, Fluo-8 calcium, beta-PEA response inhibition. inhibition, % at 3 µM. hit rate 46% among 2,400;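 active = inhibition above the run cutoff, the mean inhibition of all test compounds plus 3 SD, cut at about 49% in these data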;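 also: beta-PEA stimulus applied at its EC80; loss of beta-PEA calcium signal after compound pretreatment read as receptor desensitization; 0% = DMSO with beta-PEA at EC80 and 100% = DMSO alone without agonist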
Ga16 nonsel ant: nonselective Ga16 antagonism, counter-screen; inhibition, % at 3 µM; AID 651952; CHO-Ga16 ATP-induced calcium, Fluo-8 fluorescence; hit rate 39% among 2,400; shares compounds with TAAR1 agonist;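 active = inhibition above the plate's mean compound inhibition plus 3 SD, computed per plate, cut at about 22% in these data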;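 also: 0% = EC80 ATP with DMSO and 100% = DMSO wells without ATP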
The depositor's hits bear a star; x = no result shown. The list is not random: actives were taken first. Their share in the collection is about 4.3%.

SMILES	m5-HT2A agonist	TAAR1 agonist	Beta2AR agonist	MC4R antagonist	MC4R ag barr	TAAR1 antagonist	TAAR1 ag conf	Ga16 nonsel ag	TAAR1 desens	Ga16 nonsel ant
O=C(CC1Nc2ccccc2NC1=O)NCCc1ccccc1 (configuration not stated)	-1	91*	-18	0	-1	57*	98*	2	74*	-8
Cc1ccc(OCC(=O)NNC(=S)NC(=O)C(C)(C)C)c(Br)c1	1	155*	-1	-5	-2	106*	132*	109*	98*	72*
COc1cc(CN2CCc3ccccc3C2)cc([N+](=O)[O-])c1O	-2	98*	8	-1	0	59*	98*	1	77*	-6
COc1ccc(/C=C/C(=O)NC(=S)NNC(=O)Cc2cccs2)cc1	0	48*	0	2	-3	28	30	19*	24	25*
Fc1ccc(-[n+]2nc(Nc3ccccc3)sc2-c2c(Cl)cccc2Cl)cc1	-9	74*	-2	14	2	32	89*	35*	73*	29*
COC(=O)Cc1nnn2c1[C@@H](C)[C@@H](c1ccccc1Br)O[C@@H](C)C2	x	9	x	x	x	-4	x	x	x	x
CCc1ccc(NC(=S)NC2CCN(Cc3ccccc3)CC2)cc1	-6	28	0	18	7	-14	x	x	x	x
CSc1ccc(Cn2nnc(C(=O)NCc3ccccc3)c2N)cc1	-6	98*	3	11	1	75*	105*	48*	60*	41*
O=C(Nc1ccccc1)Nc1ccc(NC(=O)c2ccccc2O)cc1	-3	70*	-1	-1	1	81*	101*	13*	97*	30*
Cc1[nH]n(-c2ccccc2)c(=O)c1C=NCCc1ccccc1	-1	59*	-7	9	-1	45	91*	0	41	2
COc1ccc(-c2cc3nc(-c4ccccc4)cc(N4CCN(C(=O)c5ccoc5)CC4)n3n2)cc1	8	3	x	6	2	48	x	x	x	x
CCCOc1cc(C)c(S(=O)(=O)N2CCN(C)CC2)cc1C	-7	46*	1	7	0	-26	42*	0	-5	-3
O=C(NCc1ccco1)c1cccc2c1C(=O)c1ccc(N3CCC(N4CCCCC4)CC3)cc1S2(=O)=O	3	2	x	7	-1	-19	x	x	x	x
OC[C@@H]1CN(CCc2ccccc2)C[C@H](n2cnc3c(NCc4ccc(F)cc4)ncnc32)O1	0	66*	x	-56	-1	1	75*	1	23	1
Cc1ccc(C(=O)COC(=O)C2CC3CCCC(C2)C3=O)cc1[N+](=O)[O-] (configuration not stated)	2	1	-6	-1	1	3	x	x	x	x
CC1CC1C(=O)OCC(=O)N(C)c1c(N)n(Cc2ccccc2)c(=O)[nH]c1=O (configuration not stated)	-2	51*	5	8	-2	-20	4	14*	3	9
O=c1c2ccccc2cnn1Cc1ccc(Cl)c(Cl)c1	3	-1	-13	14	2	15	x	x	x	x
C#CCNC(=O)C[C@H]1C[C@@]2(C(=O)OC)C(=C[C@H](C(C)(C)C)O[C@@H]2C)N(Cc2ccccc2)C1=O	x	-1	x	x	x	-1	x	x	x	x
CC(C)[C@H](NC(=O)c1ccco1)C(=O)OCC(=O)c1ccc(Br)s1	-2	2	-3	19	0	-27	x	x	x	x
COc1ccc(C(C(=O)NCc2ccccc2)n2c(=O)c(-c3ccco3)nc3ccccc32)cc1 (configuration not stated)	2	-1	x	x	x	-15	x	x	x	x
S=C1SCN(Cc2ccccc2)CN1Cc1ccccc1	1	7	0	10	0	-11	x	x	x	x
CC1=NOC(=O)/C1=C/c1ccc(O)c(Br)c1	1	4	26	-5	-1	-1	x	x	x	x
OC[C@@H]1CN(CCc2ccccc2)C[C@H](n2cnc3c(N4CCOCC4)ncnc32)O1	0	61*	x	-9	-3	9	74*	3	43	8
COc1ccc(NC(=O)COC(=O)CNS(=O)(=O)c2ccc(C)cc2)c(OC)c1	-2	-2	-2	17	0	13	x	x	x	x
OC[C@H]1O[C@@H](c2nc(-c3ccc(CN4CCOCC4)cc3)no2)[C@H](O)[C@@H](O)[C@H]1O	2	0	x	5	0	-8	x	x	x	x
SMILES	m5-HT2A agonist	TAAR1 agonist	Beta2AR agonist	MC4R antagonist	MC4R ag barr	TAAR1 antagonist	TAAR1 ag conf	Ga16 nonsel ag	TAAR1 desens	Ga16 nonsel ant
O=C1c2cccc3c(O)ccc(c23)C(=O)N1Cc1ccco1	4	132*	2	0	-1	39	158*	188*	74*	80*
COC(=O)CN(C)C(=O)c1ccc2nc(Cc3cccc(Cl)c3)oc2c1	-7	0	1	3	-1	-13	x	x	x	x
Cc1ccc(S(=O)(=O)n2nc(OC(=O)c3ccccc3F)cc2N)cc1	6	65*	-3	-4	-1	17	73*	46*	30	11
O=C(NN1C(=O)C2C3c4ccccc4C(c4ccccc43)[C@@H]2C1=O)c1ccccc1 (some centres not stated)	4	4	1	3	0	-2	x	x	x	x
Clc1ccc(/C=N/Nc2ncnc3ccccc23)cc1Cl	0	45*	-3	7	1	14	19	13*	14	-2
COc1cccc(CNc2nc3cc(-c4ccsc4)sc3c(=O)n2C)c1OC	4	7	x	10	0	34	x	x	x	x
O=C(CNS(=O)(=O)c1ccc([N+](=O)[O-])cc1)N/N=C\c1ccc(O)cc1	-2	68*	3	-8	-1	68*	101*	39*	89*	63*
Cc1ccc(C(=O)Nc2ccc(N3CCCC3)cc2)c(C)c1	-4	1	16	10	0	-14	x	x	x	x
